Source: ChEMBL document CHEMBL1123695, “Synthesis and 3'-substituent effects of some 7 alpha-methoxy-1-oxacephems on antibacterial activity and alkaline hydrolysis rates” (1987)
Converted amounts (≈) assume the structure as drawn.

What was measured:
Type in all cases: functional
Escherichia coli [1] = assay: Antibacterial activity against Escherichia coli (NIHJ JC-2) a sensitive gram-negative bacteria
Summary of the method: (§1)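 Agar dilution on sensitivity test agar containing serial twofold antibiotic dilutions. Overnight tryptosoy broth cultures were diluted in the same broth to about 10^6 cells/mL, and one loopful was applied with an inoculating device. Plates were incubated at 37 °C for 18-20 h. MIC was taken as the lowest concentration inhibiting visible growth, in micrograms per milliliter.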

Klebsiella pneumoniae = assay: Antibacterial activity against Kleb. pneumoniae (SRL-1) a sensitive gram-negative bacteria; summary of the method: as §1
Escherichia coli [2] = assay: Antibacterial activity against Escherichia coli (H) a sensitive gram-negative bacteria; summary of the method: as §1
Bacteria [3] = assay: Geometric mean of the four MIC's of different sensitive gram negative bacteria expressed
Escherichia coli [4] = assay: Antibacterial activity against Escherichia coli (EC-14) a sensitive gram-negative bacteria; summary of the method: as §1
Bacteria [5] = assay: Geometric mean of the four MIC's of different sensitive gram negative bacteria.

Row | MIC (Escherichia coli [1]) | MIC (Klebsiella pneumoniae) | MIC (Escherichia coli [2]) | MIC (Escherichia coli [4]) | SMILES | Geometric mean (Bacteria [3]) | Geometric mean (Bacteria [5])
1 | 12.5 µg/mL (≈ 29.5 µM) | 12.5 µg/mL (≈ 29.5 µM) | 12.5 µg/mL (≈ 29.5 µM) | 12.5 µg/mL (≈ 29.5 µM) | CO[C@@]1(NC(=O)Cc2ccccc2)C(=O)N2C(C(=O)[O-])=C(C[n+]3ccccc3)COC21 (stereo not given in full) | 29.5 µM | 
2 | 3.13 µg/mL | 3.13 µg/mL | 0.78 µg/mL | 0.78 µg/mL | CO[C@@]1(NC(=O)Cc2ccccc2)C(=O)N2C(C(=O)[O-])=C(COC(N)=O)COC21.[Na+] (stereo not given in full) | 3.66 µM | 
3 | 0.78 µg/mL | 0.39 µg/mL | 0.1 µg/mL | 0.39 µg/mL | CO[C@@]1(NC(=O)Cc2ccccc2)C(=O)N2C(C(=O)[O-])=C(CSc3nnnn3C)CO[C@@H]21.[Na+] | 0.684 µM | 
4 | 100 µg/mL | 50 µg/mL | 25 µg/mL | 50 µg/mL | CO[C@@]1(NC(=O)Cc2ccccc2)C(=O)N2C(C(=O)[O-])=C(CO)CO[C@@H]21.[Na+] | 130 µM | 
5 | 200 µg/mL | 50 µg/mL | 25 µg/mL | 100 µg/mL | COCC1=C(C(=O)[O-])N2C(=O)[C@](NC(=O)Cc3ccccc3)(OC)[C@H]2OC1.[Na+] | 178 µM | 
6 | 50 µg/mL | 25 µg/mL | 12.5 µg/mL | 25 µg/mL | CO[C@@]1(NC(=O)Cc2ccccc2)C(=O)N2C(C(=O)[O-])=C(CC#N)CO[C@@H]21.[Na+] | 63.6 µM | 
7 | 3.13 µg/mL | 1.56 µg/mL | 0.78 µg/mL | 3.13 µg/mL | CO[C@@]1(NC(=O)Cc2ccccc2)C(=O)N2C(C(=O)[O-])=C(COC(C)=O)CO[C@@H]21.[Na+] | 4.36 µM | 
8 | 200 µg/mL | 100 µg/mL | 100 µg/mL | 100 µg/mL | CO[C@@]1(NC(=O)Cc2ccccc2)C(=O)N2C(C(=O)[O-])=C(C)CO[C@@H]21.[Na+] |  | 323 µM
9 | > 400 µg/mL | 100 µg/mL | 50 µg/mL | 200 µg/mL | CO[C@@]1(NC(=O)Cc2ccccc2)C(=O)N2C(C(=O)[O-])=C(CSC)CO[C@@H]21.[Na+] | 406 µM | 
